Legend:
[1] = target: Atypical kinase COQ8A, mitochondrial (Homo sapiens) (UniProt Q8NI60); assay: Binding affinity to wild-type human […] ADCK3 (M280 to Q647 residues) expressed in Escherichia coli BL21 at 1 uM by Kinomescan method relative to control
[2] = target: RAC-alpha serine/threonine-protein kinase (Homo sapiens) (UniProt P31749); assay: Binding affinity to wild-type human partial length AKT1 expressed in Escherichia coli BL21 at 1 uM by Kinomescan method relative to control
How it was run: (§1)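 Kinome-wide competition binding panel run by an outside provider, with each compound tested at a single concentration. Activity is read against the kinase panel.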

[3] = target: ALK tyrosine kinase receptor (Homo sapiens) (UniProt Q9UM73); assay: Binding affinity to wild-type human partial length ALK (I1088 to E1409 residues) expressed in HEK293 cells at 1 uM by Kinomescan method relative to control; assay type: cell-based
[4] = target: Aurora kinase A (Homo sapiens) (UniProt O14965); assay: Binding affinity to wild-type human partial length AURKA (E122 to K401 residues) expressed in HEK293 cells at 1 uM by Kinomescan method relative to control; assay type: cell-based; how it was run: as §1
[5] = target: Serine/threonine-protein kinase BRSK1 (Homo sapiens) (UniProt Q8TDC3); assay: Binding affinity to wild-type human partial length BRSK1 (M1 to E754 residues) expressed in Escherichia coli BL21 at 1 uM by Kinomescan method relative to control
Sequence of Serine/threonine-protein kinase BRSK1 (Homo sapiens) (Q8TDC3 whole entry, the tested form may be a part): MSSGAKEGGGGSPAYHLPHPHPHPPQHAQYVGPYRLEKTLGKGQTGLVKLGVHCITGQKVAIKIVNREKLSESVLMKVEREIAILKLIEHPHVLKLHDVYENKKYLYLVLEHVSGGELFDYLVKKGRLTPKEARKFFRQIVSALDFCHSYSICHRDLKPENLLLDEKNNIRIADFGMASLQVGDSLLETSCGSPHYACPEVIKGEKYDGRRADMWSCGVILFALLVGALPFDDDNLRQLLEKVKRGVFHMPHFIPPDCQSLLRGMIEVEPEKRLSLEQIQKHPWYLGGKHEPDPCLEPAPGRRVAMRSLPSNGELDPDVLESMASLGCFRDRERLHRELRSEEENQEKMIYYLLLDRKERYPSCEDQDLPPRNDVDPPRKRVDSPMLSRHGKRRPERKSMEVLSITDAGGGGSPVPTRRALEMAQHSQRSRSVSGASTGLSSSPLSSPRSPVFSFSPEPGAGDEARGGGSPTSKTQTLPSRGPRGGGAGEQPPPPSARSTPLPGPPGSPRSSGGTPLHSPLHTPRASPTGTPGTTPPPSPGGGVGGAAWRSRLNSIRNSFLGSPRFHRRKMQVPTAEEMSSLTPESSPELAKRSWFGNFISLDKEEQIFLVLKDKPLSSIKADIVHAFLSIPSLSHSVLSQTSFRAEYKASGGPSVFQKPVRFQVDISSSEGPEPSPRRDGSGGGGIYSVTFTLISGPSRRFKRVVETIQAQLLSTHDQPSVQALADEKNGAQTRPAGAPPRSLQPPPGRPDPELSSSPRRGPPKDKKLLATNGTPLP

[6] = target: Calcium/calmodulin-dependent protein kinase type II subunit beta (Homo sapiens) (UniProt Q13554); assay: Binding affinity to wild-type human partial length CAMK2B (M1 to Q380 residues) expressed in Escherichia coli BL21 at 1 uM by Kinomescan method relative to control
Sequence of Calcium/calmodulin-dependent protein kinase type II subunit beta (Homo sapiens) (Q13554 whole entry, the tested form may be a part): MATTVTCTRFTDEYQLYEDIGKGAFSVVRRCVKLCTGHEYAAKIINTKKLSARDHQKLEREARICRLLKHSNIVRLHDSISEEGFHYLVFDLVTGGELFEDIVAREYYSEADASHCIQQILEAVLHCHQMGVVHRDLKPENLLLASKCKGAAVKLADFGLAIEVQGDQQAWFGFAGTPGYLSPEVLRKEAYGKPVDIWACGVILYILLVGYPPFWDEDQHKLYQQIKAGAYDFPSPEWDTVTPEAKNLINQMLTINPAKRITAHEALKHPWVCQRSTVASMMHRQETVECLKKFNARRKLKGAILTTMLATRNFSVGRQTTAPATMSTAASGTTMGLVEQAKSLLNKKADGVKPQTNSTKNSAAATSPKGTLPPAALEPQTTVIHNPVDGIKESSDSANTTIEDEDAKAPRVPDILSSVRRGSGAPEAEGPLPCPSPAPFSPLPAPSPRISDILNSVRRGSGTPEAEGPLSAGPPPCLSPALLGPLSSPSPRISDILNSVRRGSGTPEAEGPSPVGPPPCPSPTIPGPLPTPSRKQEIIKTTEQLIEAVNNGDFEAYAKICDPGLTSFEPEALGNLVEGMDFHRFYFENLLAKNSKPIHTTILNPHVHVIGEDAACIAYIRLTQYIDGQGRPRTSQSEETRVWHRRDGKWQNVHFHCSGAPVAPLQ

[7] = target: Ephrin type-A receptor 1 (Homo sapiens) (UniProt P21709); assay: Binding affinity to wild-type human partial length EPHA1 (V588 to I913 residues) expressed in Escherichia coli BL21 at 1 uM by Kinomescan method relative to control
[8] = target: Ephrin type-A receptor 6 (Homo sapiens) (UniProt Q9UF33); assay: Binding affinity to wild-type human partial length EPHA6 (Y700 to E1046 residues) expressed in Escherichia coli BL21 at 1 uM by Kinomescan method relative to control
Sequence of Ephrin type-A receptor 6 (Homo sapiens) (Q9UF33 whole entry, the tested form may be a part): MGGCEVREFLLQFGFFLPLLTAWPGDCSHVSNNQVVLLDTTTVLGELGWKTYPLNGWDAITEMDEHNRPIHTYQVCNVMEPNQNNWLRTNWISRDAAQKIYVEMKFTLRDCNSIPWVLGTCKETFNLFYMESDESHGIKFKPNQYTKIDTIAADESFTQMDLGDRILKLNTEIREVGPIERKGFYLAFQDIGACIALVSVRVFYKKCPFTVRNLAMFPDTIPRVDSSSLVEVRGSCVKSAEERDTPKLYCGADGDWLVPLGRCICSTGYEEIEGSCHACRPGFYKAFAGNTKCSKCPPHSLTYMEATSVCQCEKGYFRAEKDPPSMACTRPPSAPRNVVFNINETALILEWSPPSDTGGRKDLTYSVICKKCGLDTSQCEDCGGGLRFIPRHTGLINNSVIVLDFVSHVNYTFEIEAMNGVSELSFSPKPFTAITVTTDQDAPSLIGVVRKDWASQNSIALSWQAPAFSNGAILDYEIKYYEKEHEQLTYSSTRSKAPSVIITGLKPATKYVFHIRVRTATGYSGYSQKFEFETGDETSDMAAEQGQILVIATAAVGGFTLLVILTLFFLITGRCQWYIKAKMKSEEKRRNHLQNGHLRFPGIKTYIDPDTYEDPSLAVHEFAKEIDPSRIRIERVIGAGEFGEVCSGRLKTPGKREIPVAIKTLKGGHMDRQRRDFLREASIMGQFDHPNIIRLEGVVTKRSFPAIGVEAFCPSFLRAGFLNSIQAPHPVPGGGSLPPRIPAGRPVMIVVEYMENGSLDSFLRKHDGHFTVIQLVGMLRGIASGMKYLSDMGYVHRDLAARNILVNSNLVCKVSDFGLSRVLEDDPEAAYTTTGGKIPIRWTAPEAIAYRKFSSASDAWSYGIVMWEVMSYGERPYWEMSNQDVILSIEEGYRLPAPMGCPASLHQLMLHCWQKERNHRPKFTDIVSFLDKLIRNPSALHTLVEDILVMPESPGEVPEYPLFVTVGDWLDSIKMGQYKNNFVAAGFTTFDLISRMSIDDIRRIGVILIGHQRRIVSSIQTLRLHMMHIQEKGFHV

[9] = target: Mitogen-activated protein kinase 15 (Homo sapiens) (UniProt Q8TD08); assay: Binding affinity to wild-type human partial length ERK8 (M1 to P437 residues) expressed in Escherichia coli BL21 at 1 uM by Kinomescan method relative to control
[10] = target: Tyrosine-protein kinase ITK/TSK (Homo sapiens) (UniProt Q08881); assay: Binding affinity to wild-type human partial length ITK (R335 to L620 residues) expressed in Escherichia coli BL21 at 1 uM by Kinomescan method relative to control
[11] = target: Tyrosine-protein kinase JAK3 (Homo sapiens) (UniProt P52333); assay: Binding affinity to wild-type human partial length JAK3 JH1 catalytic domain (I781 to S1124 residues) expressed in HEK293 cells at 1 uM by Kinomescan method relative to control; assay type: cell-based
Sequence of Tyrosine-protein kinase JAK3 (Homo sapiens) (P52333 whole entry, the tested form may be a part): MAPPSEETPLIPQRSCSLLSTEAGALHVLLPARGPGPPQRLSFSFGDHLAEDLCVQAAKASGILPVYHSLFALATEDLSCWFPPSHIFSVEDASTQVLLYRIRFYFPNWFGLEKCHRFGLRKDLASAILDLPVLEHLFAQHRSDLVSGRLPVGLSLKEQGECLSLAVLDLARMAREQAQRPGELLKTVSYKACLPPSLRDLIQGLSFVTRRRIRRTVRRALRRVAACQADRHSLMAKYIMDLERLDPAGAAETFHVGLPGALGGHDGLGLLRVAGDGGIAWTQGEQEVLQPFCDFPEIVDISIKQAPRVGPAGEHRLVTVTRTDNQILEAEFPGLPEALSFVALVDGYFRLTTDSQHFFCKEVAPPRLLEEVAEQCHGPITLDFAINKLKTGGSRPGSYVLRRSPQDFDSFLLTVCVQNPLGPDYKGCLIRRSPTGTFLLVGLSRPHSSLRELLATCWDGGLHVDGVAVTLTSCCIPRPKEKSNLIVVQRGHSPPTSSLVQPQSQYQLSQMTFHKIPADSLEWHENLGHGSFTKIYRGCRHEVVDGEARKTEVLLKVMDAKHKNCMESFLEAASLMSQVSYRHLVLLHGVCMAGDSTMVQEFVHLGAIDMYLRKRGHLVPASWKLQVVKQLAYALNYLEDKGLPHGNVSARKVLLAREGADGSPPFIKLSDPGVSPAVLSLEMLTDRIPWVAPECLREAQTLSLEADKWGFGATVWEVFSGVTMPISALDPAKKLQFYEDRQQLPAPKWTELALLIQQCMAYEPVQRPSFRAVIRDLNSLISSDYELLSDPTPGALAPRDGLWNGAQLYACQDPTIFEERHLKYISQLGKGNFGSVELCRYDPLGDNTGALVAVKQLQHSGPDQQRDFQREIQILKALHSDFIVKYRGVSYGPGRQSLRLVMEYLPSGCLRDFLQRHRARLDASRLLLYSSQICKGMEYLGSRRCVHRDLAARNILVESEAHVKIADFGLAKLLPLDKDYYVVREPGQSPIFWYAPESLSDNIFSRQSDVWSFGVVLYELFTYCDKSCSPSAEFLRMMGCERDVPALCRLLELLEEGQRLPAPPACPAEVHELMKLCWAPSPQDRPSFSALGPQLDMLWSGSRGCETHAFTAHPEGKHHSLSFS

[12] = target: Hepatocyte growth factor receptor (Homo sapiens) (UniProt P08581); assay: Binding affinity to wild-type human partial length MET (D1010 to S1367 residues) expressed in Escherichia coli BL21 at 1 uM by Kinomescan method relative to control
[13] = target: Serine/threonine-protein kinase 4 (Homo sapiens) (UniProt Q13043); assay: Binding affinity to wild-type human full length MST1 (M1 to F487 residues) expressed in Escherichia coli BL21 at 1 uM by Kinomescan method relative to control
How it was run: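 Run as one kinome-wide competition binding panel with each compound at a single fixed concentration. Results were plotted as a kinome-wide selectivity map.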

[14] = target: cGMP-dependent protein kinase 1 (Homo sapiens) (UniProt Q13976); assay: Binding affinity to wild-type human partial length PRKG1 (L339 to F686 residues) expressed in Escherichia coli BL21 at 1 uM by Kinomescan method relative to control
[15] = target: RAF proto-oncogene serine/threonine-protein kinase (Homo sapiens) (UniProt P04049); assay: Binding affinity to wild-type human partial length RAF1 (I330 to T640 residues) expressed in Escherichia coli BL21 at 1 uM by Kinomescan method relative to control
Sequence of RAF proto-oncogene serine/threonine-protein kinase (Homo sapiens) (P04049 whole entry, the tested form may be a part): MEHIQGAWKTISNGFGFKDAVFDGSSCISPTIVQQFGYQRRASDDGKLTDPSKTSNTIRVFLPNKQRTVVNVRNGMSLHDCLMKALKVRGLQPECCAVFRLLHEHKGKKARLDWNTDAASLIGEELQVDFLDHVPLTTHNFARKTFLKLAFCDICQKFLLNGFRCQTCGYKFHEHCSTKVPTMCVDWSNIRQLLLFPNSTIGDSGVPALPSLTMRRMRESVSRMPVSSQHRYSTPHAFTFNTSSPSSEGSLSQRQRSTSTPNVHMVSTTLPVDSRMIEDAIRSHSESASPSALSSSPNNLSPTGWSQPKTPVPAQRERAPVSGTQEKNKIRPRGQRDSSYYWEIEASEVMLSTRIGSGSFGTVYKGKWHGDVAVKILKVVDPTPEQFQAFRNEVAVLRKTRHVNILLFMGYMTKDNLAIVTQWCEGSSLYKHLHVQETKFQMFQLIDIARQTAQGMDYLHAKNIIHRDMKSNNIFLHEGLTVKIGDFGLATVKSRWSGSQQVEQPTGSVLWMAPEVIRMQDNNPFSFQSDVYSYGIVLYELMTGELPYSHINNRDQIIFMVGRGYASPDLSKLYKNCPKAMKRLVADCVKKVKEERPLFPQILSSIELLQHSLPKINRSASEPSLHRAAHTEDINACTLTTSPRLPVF

[16] = target: Proto-oncogene tyrosine-protein kinase ROS (Homo sapiens) (UniProt P08922); assay: Binding affinity to wild-type human partial length ROS1 (A1921 to N2240 residues) expressed in Escherichia coli BL21 at 1 uM by Kinomescan method relative to control
[17] = target: Ribosomal protein S6 kinase alpha-4 (Homo sapiens) (UniProt O75676); assay: Binding affinity to wild-type human partial length N-terminal RPS6KA4 kinase domain 1 expressed in Escherichia coli BL21 at 1 uM by Kinomescan method relative to control
[18] = target: Ribosomal protein S6 kinase alpha-2 (Homo sapiens) (UniProt Q15349); assay: Binding affinity to wild-type human partial length C-terminal RSK2 kinase domain 2 (V402 to S715 residues) expressed in HEK293 cells at 1 uM by Kinomescan method relative to control; assay type: cell-based
[19] = target: Ribosomal protein S6 kinase alpha-6 (Homo sapiens) (UniProt Q9UK32); assay: Binding affinity to wild-type human partial length N-terminal RSK4 kinase domain 1 (M1 to E397 residues) expressed in HEK293 cells at 1 uM by Kinomescan method relative to control; assay type: cell-based
Sequence of Ribosomal protein S6 kinase alpha-6 (Homo sapiens) (Q9UK32 whole entry, the tested form may be a part): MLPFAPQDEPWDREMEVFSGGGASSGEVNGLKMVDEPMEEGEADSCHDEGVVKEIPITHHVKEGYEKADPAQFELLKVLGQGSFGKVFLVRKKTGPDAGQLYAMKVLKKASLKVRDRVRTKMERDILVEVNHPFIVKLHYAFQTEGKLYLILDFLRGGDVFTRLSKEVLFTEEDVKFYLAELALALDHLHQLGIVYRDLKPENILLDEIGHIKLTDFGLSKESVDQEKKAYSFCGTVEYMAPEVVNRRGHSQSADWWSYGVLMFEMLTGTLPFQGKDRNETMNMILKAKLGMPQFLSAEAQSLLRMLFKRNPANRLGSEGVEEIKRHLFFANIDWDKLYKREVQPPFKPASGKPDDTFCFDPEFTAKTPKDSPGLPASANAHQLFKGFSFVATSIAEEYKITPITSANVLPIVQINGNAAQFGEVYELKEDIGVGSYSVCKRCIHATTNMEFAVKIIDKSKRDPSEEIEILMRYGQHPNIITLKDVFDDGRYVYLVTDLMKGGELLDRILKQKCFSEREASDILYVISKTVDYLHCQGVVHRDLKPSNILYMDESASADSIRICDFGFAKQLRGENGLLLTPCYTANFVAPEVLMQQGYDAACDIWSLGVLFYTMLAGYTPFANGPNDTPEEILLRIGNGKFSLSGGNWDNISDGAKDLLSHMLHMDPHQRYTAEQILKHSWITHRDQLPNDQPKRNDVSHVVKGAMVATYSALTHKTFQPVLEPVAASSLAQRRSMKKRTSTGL

[20] = target: NUAK family SNF1-like kinase 2 (Homo sapiens) (UniProt Q9H093); assay: Binding affinity to wild-type human partial length SNARK (P22 to A333 residues) expressed in HEK293 cells at 1 uM by Kinomescan method relative to control; assay type: cell-based
[21] = target: SRSF protein kinase 1 (Homo sapiens) (UniProt Q96SB4); assay: Binding affinity to wild-type human full length SRPK1 (M1 to S655 residues) expressed in Escherichia coli BL21 at 1 uM by Kinomescan method relative to control; how it was run: as §1
[22] = target: STE20/SPS1-related proline-alanine-rich protein kinase (Homo sapiens) (UniProt Q9UEW8); assay: Binding affinity to wild-type human partial length STK39 (P43 to I357 residues) expressed in HEK293 cells at 1 uM by Kinomescan method relative to control; assay type: cell-based
[23] = target: Non-receptor tyrosine-protein kinase TNK1 (Homo sapiens) (UniProt Q13470); assay: Binding affinity to wild-type human full length TNK1 (M1 to P661 residues) expressed in Escherichia coli BL21 at 1 uM by Kinomescan method relative to control; how it was run: as §1
[24] = target: Serine/threonine-protein kinase 25 (Homo sapiens) (UniProt O00506); assay: Binding affinity to wild-type human partial length YSK1 (V14 to H295 residues) expressed in Escherichia coli BL21 at 1 uM by Kinomescan method relative to control
[25] = target: Tyrosine-protein kinase ZAP-70 (Homo sapiens) (UniProt P43403); assay: Binding affinity to wild-type human partial length ZAP70 (D20 to G299 residues) expressed in HEK293 cells at 1 uM by Kinomescan method relative to control; assay type: cell-based

Compound	Activity [1] [%]	Activity [2] [%]	Activity [3] [%]	Activity [4] [%]	Activity [5] [%]	Activity [6] [%]	Activity [7] [%]	Activity [8] [%]	Activity [9] [%]	Activity [10] [%]	Activity [11] [%]	Activity [12] [%]	Activity [13] [%]	Activity [14] [%]	Activity [15] [%]	Activity [16] [%]	Activity [17] [%]	Activity [18] [%]	Activity [19] [%]	Activity [20] [%]	also measured
C=CC(=O)Nc1ccc(C(=O)Nc2ccc(Nc3ncc4c(n3)N(C)c3ccc(C)cc3C(=O)N4C)cc2)cc1	99	100	100	0	100	100	97	86	96	94	88	100	45	100	88	98	100	100	76	93	Activity [21]: 89%; Activity [22]: 88%; Activity [23]: 89%; Activity [24]: 87%; Activity [25]: 97%
CCC(=O)Nc1ccc(C(=O)Nc2ccc(Nc3ncc4c(n3)N(C)c3ccc(C)cc3C(=O)N4C)cc2)cc1	96	99	83	0.45	90	96	100	76	94	76	100	90	83	100	96	81	95	100	74	65	Activity [21]: 86%; Activity [22]: 73%; Activity [23]: 71%; Activity [24]: 100%; Activity [25]: 95%
